Measurements: publication PMC8263925 (The Journal of General Physiology, 2021)
Each block holds one compound with its values, some of them ahead of it.

Tests used:
[1] = target: T1, Hv1 WT (Homo sapiens, UniProt Q96D96); assay type: cell-based; details: for inhibition kinetics: fast and slow components: RDT = 0.2
T1 sequence (Q96D96 1-273): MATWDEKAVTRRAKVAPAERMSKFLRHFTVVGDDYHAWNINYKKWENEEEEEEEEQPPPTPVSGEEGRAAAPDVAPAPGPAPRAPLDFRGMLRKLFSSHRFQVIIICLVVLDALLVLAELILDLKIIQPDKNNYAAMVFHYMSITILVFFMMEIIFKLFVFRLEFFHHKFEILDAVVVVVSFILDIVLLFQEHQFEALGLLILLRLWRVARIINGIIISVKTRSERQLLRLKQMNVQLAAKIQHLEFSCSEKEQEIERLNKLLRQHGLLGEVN
Method in brief: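 WT channel in inside-out oocyte patches, symmetric pH 6.0, 22 ± 1°C. Holding −40 mV, depolarization to +120 mV; relative depolarization time td/(tr + td) of 0.1, 0.2, 0.3 or 0.5. 50 µM perfused into bath, then washed out. End-pulse current normalized. Decay fitted double-exponentially (τfast, τslow, weights, c∞); recovery fitted single-exponentially. n = 7, 7, 5, 8 per RDT; SEM.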

[2] = target: T1, Hv1 WT; assay: Inside-out patch, pulsed application of inhibitor to the closed channel; assay type: cell-based; details: 100 µM pulses, membrane held at 0 mV or −80 mV
Method in brief: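 WT channel, inside-out oocyte patches, pH 6.0. Test compound (100 µM) applied in 3 s pulses while the membrane was held closed at −40 mV, or at 0 mV or −80 mV. Current read after each pulse with a step to +120 mV. Control pulses of a reference Hv1 inhibitor given first to confirm complete washout between depolarizations.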

[3] = target: T1, Hv1 WT; details: 200 µM; ref Hong et al. (2013); cited from earlier work
[4] = test system: Hv1; details: full set of concentration points; ref Zhao et al., 2021; cited from earlier work

Compound: Nc1nc2ccccc2[nH]1 [ABI, 2-aminobenzimidazole, reference compound]
- extent and kinetics of proton current inhibition compared with 2GBI ([1]; 50 μM, same conditions as 2GBI): inhibited the proton current to a smaller extent but with similar kinetics

Compound: Cc1[nH]c(N)nc1CCC(O)c1cc(F)cc(F)c1 (stereo not shown) [HIFOH, 3-(2-amino-5-methyl-1H-imidazol-4-yl)-1-(3,5-difluorophenyl)propan-1-ol]
- inhibition kinetics: fast and slow components ([1]; 50 μM): did not have a significant slow component

Compound: N=C(N)Nc1nc2ccccc2[nH]1 [2GBI, 2-guanidinobenzimidazole, reference compound]
- return of current to original level upon washout ([1]; after 50 μM, washout): a few seconds
- inhibition at 50 µM ([1]; read-out: stable inhibited current level (of the original current)): ~50%
- inhibition when transiently perfused on closed channel [2]: failed to produce any inhibition
- G-V shift [3]: lack of G-V shift

Compound: Cc1[nH]c(N)nc1CCC(=O)c1ccccc1 [HIFNF, 3-(2-amino-5-methyl-1H-imidazol-4-yl)-1-phenyl-propan-1-one]
- inhibition kinetics: fast and slow components ([1]; 50 μM): with fast and slow components

Now from value to compound, other results behind:

- inhibition kinetics: fast and slow components ([1]; 50 μM): with fast and slow components
Compound: Cc1[nH]c(N)nc1CNC(=O)c1cc(F)cc(F)c1 [HIFNH, N-[(2-amino-5-methyl-1H-imidazol-4-yl)methyl]-3,5-difluorobenzamide]

- inhibition kinetics: fast and slow components ([1]; 50 μM): with fast and slow components
Compound: Cc1[nH]c(N)nc1/C=C/C(=O)c1cc(F)cc(F)c1 [HIFEN, (2E)-3-(2-amino-5-methyl-1H-imidazol-4-yl)-1-(3,5-difluorophenyl)prop-2-en-1-one]
- Hill coefficient [4]: 1.50 ± 0.11
